From PubChem
Rows were chosen to be rich in hits. Some 3.4% of all compounds tested hit in one or more screens of this group.
IMP-1 inh: inhibitors of Pseudomonas aeruginosa IMP-1 metallo-beta-lactamase | purified IMP-1, nitrocefin hydrolysis, epi-absorbance fluorescence | inhibition, % at 5.6 µM | hit rate 0.45% among 290,000 | AID 1556;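 active = inhibition above the mean plus 3 SD of all compounds in the same screening run, cut at about 4.5% in these data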
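System: purified IMP-1 / Input: IMP-1 dispensed at 0.2 nM / Medium: 50 mM HEPES pH 7.1, 50 µM ZnSO4, 0.05% Brij 35 / Timing: 15 min enzyme–compound preincubation, then 25 min nitrocefin reaction, 25 °C / Technique: plate fluorescence quenching by hydrolysis product, ex 480/em 530 nm / Repeats: singlicate testing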
MEKK3 PB1 HTS: modulators (inhibitors or enhancers) of MEK5 binding to human MEKK3 PB1 domain | Q99759 | bead-based flow cytometry, Alexa488-MEK5 binding to MEKK3; actives lie on both sides; 0 = blocked by unlabeled MEK5, 100 = vehicle | binding response (% of control), % at 10 µM | hit rate 1.4% among 290,000;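 active = binding response more than 3 SD above or below the average of its plate-row segment, actives on both sides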;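 also: Alexa488 bead fluorescence after subtracting the streptavidin-only scavenger bead signal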
Target sequence (Q99759 whole entry, looked up, the tested form may be a part): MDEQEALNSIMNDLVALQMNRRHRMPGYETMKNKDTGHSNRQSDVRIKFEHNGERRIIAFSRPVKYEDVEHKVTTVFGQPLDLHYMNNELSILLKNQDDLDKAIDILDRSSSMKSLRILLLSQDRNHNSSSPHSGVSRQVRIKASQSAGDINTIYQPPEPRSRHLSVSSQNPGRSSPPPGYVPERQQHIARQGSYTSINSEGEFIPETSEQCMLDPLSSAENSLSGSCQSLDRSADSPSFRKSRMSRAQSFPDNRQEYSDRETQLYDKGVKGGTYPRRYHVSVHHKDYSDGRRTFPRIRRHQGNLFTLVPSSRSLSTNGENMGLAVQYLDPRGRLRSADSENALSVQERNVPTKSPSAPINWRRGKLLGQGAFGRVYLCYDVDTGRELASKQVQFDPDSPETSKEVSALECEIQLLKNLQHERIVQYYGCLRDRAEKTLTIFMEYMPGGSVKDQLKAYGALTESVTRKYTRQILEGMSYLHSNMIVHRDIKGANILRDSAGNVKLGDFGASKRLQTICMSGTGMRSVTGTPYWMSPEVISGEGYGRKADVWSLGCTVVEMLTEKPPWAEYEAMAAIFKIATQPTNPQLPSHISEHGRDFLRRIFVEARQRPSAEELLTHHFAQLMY
VIM-2 inh: blocks Pseudomonas aeruginosa VIM-2 metallo-beta-lactamase. purified VIM-2, nitrocefin hydrolysis, epi-absorbance fluorescence. inhibition, % at 5.6 µM. hit rate 0.89% among 290,000. AID 1527;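 active = inhibition above the mean of all tested compounds plus 3 SD, cutoff set per screening run, cut at about 7.5% in these data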;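 also: red hydrolysis product quenches plate fluorescence so inhibitors raise well fluorescence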
MEKK2wt PB1 HTS: raises or lowers MEK5 binding to wildtype human MEKK2 PB1 domain; Q9Y2U5; bead flow cytometry, Alexa488-MEK5 binding to MEKK2 WT; actives lie on both sides; binding response (% of control), % at 10 µM; hit rate 1.1% among 290,000; in the data active = binding response below about 67% or above about 130%
MEKK2mut PB1 HTS: signal of MEK5 binding to mutant human MEKK2 PB1 domain; bead flow cytometry, Alexa488-MEK5 binding to MEKK2 mutant; hit rate 0.35% among 290,000; percent response, % at 10 µM; AID 1530; in the data active = percent response above about 24%, passing the limit was not always enough
MEKK2wt confirm: raises or lowers MEK5 binding to wildtype human MEKK2, retest | shares compounds with MEKK3 PB1 HTS | bead flow cytometry, Alexa488-MEK5 binding to MEKK2 WT; actives lie on both sides | binding response (% of control), % at 10 µM | hit rate 2.4% among 5,900 | AID 1892; in the data active = binding response below about 16% or above about 210%; inactive = in between
MEKK2mut confirm: signal of MEK5 binding to mutant human MEKK2, retest | shares compounds with MEKK3 PB1 HTS | bead flow cytometry, Alexa488-MEK5 binding to MEKK2 mutant | percent response, % at 10 µM | hit rate 2% among 5,900 | AID 1893; in the data active = percent response mostly above about 71%, no sharp cut-off; inactive = mostly below about 38%;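 also: higher means compound restores mutant binding toward wildtype level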
MEKK3-MEK5 inh: MEKK3-MEK5 PB1 inhibition, single concentration confirmation; shares compounds with MEKK3 PB1 HTS; bead flow cytometry, Alexa488-MEK5 binding to MEKK3; stronger effect = lower value; binding response (% of control), % at 10 µM; hit rate 1.8% among 5,900;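 active = binding response below 72% of control, or above a set upper limit, though filed actives all read lower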
Each line names hits and unclear results; the compound was inactive in the other large screens (follow-up assays come after a bar, where shown); [ ] = another dose, or the depositor's remark.

CC(C)(C)NC(=O)c1cnn2c1NC(c1ccc(F)cc1)CC2C(F)(F)F (configuration not stated)	none
Cc1cccc(NC(=O)Cn2c([N+](=O)[O-])cnc2C)c1C	MEKK3 PB1 HTS 136.0 | MEKK2wt confirm inactive | MEKK2mut confirm inactive | MEKK3-MEK5 inh inactive
O=C(O)CN1C(=O)C2(OCCCO2)c2ccccc21	MEKK3 PB1 HTS 2.0[inhibitor], MEKK2wt PB1 HTS 2.0[inhibitor] | MEKK2wt confirm inactive | MEKK2mut confirm inactive | MEKK3-MEK5 inh inactive
C=CCn1c(SCC(=O)c2c(N)n(C)c(=O)n(C)c2=O)nnc1-c1ccncc1	none
COc1ccc(NC(=O)/C(C#N)=C/c2cc(C)n(-c3ccc(N4CCOCC4)c([N+](=O)[O-])c3)c2C)cc1	MEKK3 PB1 HTS 132.0 | MEKK2wt confirm inactive | MEKK2mut confirm inactive | MEKK3-MEK5 inh inactive
COc1ccc(S(=O)(=O)Nc2ccncc2)c(C)c1C	none
Cc1cccc2nc(CSc3nc4ccc([N+](=O)[O-])cc4[nH]3)cn12	MEKK3 PB1 HTS 151 | MEKK2wt confirm inactive | MEKK2mut confirm inactive | MEKK3-MEK5 inh inactive
O=C(N/N=C/c1ccccc1)NC1CCCCC1	MEKK3 PB1 HTS 67[inhibitor] | MEKK2wt confirm inactive | MEKK2mut confirm inactive | MEKK3-MEK5 inh inactive
CCCC12CN3CCN(CC(C3)/C1=N\NC(=O)c1ccccc1N)C2	MEKK3 PB1 HTS 154 | MEKK2wt confirm inactive | MEKK2mut confirm inactive | MEKK3-MEK5 inh inactive
CCN1/C(=N\N)c2cccc3cccc1c23	MEKK3 PB1 HTS 58[inhibitor], MEKK2wt PB1 HTS -8.0 | MEKK2wt confirm inactive | MEKK2mut confirm inactive | MEKK3-MEK5 inh inactive
Cc1nc2ccccc2nc1OCc1cccc(Cl)c1	MEKK3 PB1 HTS 128.0 | MEKK2wt confirm inactive | MEKK2mut confirm inactive | MEKK3-MEK5 inh inactive
CCc1ccccc1Nc1cc(C(=O)NCc2ccccn2)c2ccccc2n1	MEKK3 PB1 HTS 131 | MEKK2wt confirm inactive | MEKK2mut confirm inactive | MEKK3-MEK5 inh inactive
Cc1ccc2[nH]c3nc(SCCN4CCOCC4)nnc3c2c1	none
CC1=CC(C)(C)N(S(=O)(=O)c2ccc(C)cc2)c2cc(C)ccc21	none
CCN(CC)S(=O)(=O)c1ccc(-c2cc(C(=O)OC)sc2C(F)(F)F)cc1	MEKK3 PB1 HTS 130.0 | MEKK2wt confirm inactive | MEKK2mut confirm inactive | MEKK3-MEK5 inh inactive
O=C(Nc1ccccn1)c1cc2cc([N+](=O)[O-])ccc2s1	MEKK2mut PB1 HTS 79.0 | MEKK2wt confirm inactive | MEKK2mut confirm inactive | MEKK3-MEK5 inh inactive
O=C(O)c1ccc(NC(=S)NC(=O)c2cccc(COc3ccccc3)c2)cc1	none
O=C(NNS(=O)(=O)c1ccc2ccccc2c1)c1cccs1	MEKK3 PB1 HTS 144 | MEKK2wt confirm inactive | MEKK2mut confirm inactive | MEKK3-MEK5 inh inactive
C/C(=N\NC(=O)CCc1c(C)n[nH]c1C)c1ccc([N+](=O)[O-])cc1	none
O=C(CN1C(=O)/C(=C/c2ccco2)SC1=S)Nc1ccc(O)c(C(=O)O)c1	none
Clc1cccc(Nc2nc(-c3ccncc3)cs2)c1	none
CCN1CCN(C(=O)CCCCCn2c(=O)[nH]c3cc(C(=O)OC)ccc3c2=O)CC1	none
CCN(CC)S(=O)(=O)c1ccc(C(=O)/C=C/c2ccc(-c3ccc([N+](=O)[O-])cc3)o2)cc1	MEKK2wt PB1 HTS 37.0[inhibitor] | MEKK2wt confirm inactive | MEKK2mut confirm inactive | MEKK3-MEK5 inh inactive
Cc1cc(C)c2sc(N(CCN(C)C)C(=O)c3c(F)cccc3F)nc2c1	none
O=C(/C=C/c1c[nH]c2ccccc12)c1ccccc1	MEKK3 PB1 HTS 136.0 | MEKK2wt confirm inactive | MEKK2mut confirm inactive | MEKK3-MEK5 inh inactive
COc1ccc(C(CCN)c2ccc3c(c2)OCO3)cc1 (configuration not stated)	MEKK2mut PB1 HTS 28.0 | MEKK2wt confirm inactive | MEKK2mut confirm inactive | MEKK3-MEK5 inh inactive
